Source: PubChem BioAssay
Active and inactive are the calls of the source.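 Rule for the calls, unless noted: active = fluorescence slope higher than the sample average by over 3 SD (cut at about -0.22 in these data, passing the limit was not always enough); inactive = the rest.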

Key:
[1] = inhibitors of TNFa-induced NFkB p65 translocation, primary screen, imaging, HUVEC, MLSMR starter and 10KST1 sets (AID 438;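 active = inhibition above 20% together with a positive visual image hit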;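 note: compound added about 3h40 before a 20 min TNFalpha stimulation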;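 for inhibition: signal is the nuclear over cytoplasmic p65 intensity ratio per well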); conditions: HUVEC TNFa-induced p65 nuclear translocation; cell count: measured here: nuclei count (cytotoxicity indicator), at 2.08 µM; inhibition: at 2 µM, stronger effect = higher value, 0% TNFa-plus-vehicle, 100% no-TNFa wells
[2] = reduction of polyQ htt aggregates in cells – imaging, exon1htt(103Q)mCFP cells, high-content imaging, primary screen (AID 483;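 active = visual image review flags a hit and inhibition of aggregation exceeds 20%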;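 note: compound exposure lasted 3 days before fixation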;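 for nuclei count: percent of the per-plate median nuclei count of sample wells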); conditions: exon1htt(103Q)mCFP cell line, aggregate imaging, at 2 µM; inhibition of aggregation: stronger effect = higher value; nuclei count: measured here: cell count, toxicity
[3] = endothelial E-selectin expression blockers – imaging, HUVEC, immunofluorescence, MLSMR starter and 10KST1 sets, primary screen (AID 487;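 active = visually confirmed hit in the image check and inhibition above 20%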;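 for inhibition: signal is fraction of cell area covered by stained E-selectin grains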;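 for nuclei count: 100% = median nuclei count of all wells on the same plate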); conditions: HUVEC TNFalpha-induced E-selectin immunofluorescence imaging, at 2 µM; inhibition: stronger effect = higher value; nuclei count: measured here: cell number, toxicity
[4] = target: Voltage-gated potassium channel subunit beta-2 (Rattus norvegicus) (UniProt P62483); test: inhibitors of rat Kvbeta2 reductase activity – biochemical, NADPH fluorescence, primary screen (AID 622); conditions: recombinant KvBeta, 4-cyanobenzaldehyde reduction, at 10 µM, stronger effect = higher value;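 note: slope of raw intensity against log time taken from 70 to 1610 s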
Sequence of Voltage-gated potassium channel subunit beta-2 (Rattus norvegicus) (P62483 whole entry, looked up): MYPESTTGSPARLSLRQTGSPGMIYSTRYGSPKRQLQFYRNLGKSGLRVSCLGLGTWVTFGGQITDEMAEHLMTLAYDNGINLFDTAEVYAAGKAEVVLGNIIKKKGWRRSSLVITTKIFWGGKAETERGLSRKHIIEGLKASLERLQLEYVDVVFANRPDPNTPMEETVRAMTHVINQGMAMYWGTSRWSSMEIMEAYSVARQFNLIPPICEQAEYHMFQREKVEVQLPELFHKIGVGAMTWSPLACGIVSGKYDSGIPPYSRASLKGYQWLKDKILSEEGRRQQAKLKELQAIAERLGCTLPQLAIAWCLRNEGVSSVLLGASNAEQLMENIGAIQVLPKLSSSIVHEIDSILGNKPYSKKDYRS

[5] = target: Voltage-gated potassium channel subunit beta-2 (Rattus norvegicus) (UniProt P62483); test: enhancers of rat Kvbeta2 NADPH turnover – biochemical, NADPH fluorescence, primary screen (AID 623;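 active = NADPH fluorescence slope more negative than the mean of all samples by about 3 SD, 99.7% confidence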;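 note: fluorescence intensity change per second fitted from 20 to 320 s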); conditions: Recombinant KvBeta, NADPH fluorescence decrease slope, 10 min; at 10 µM; stronger effect = lower value
[6] = target: Alpha-2C adrenergic receptor (Homo sapiens) (UniProt P18825); test: compounds altering alpha2C-coupled GIRK flux – cell-based, HEK293 alpha2C/GIRK1/2, thallium flux, primary screen (AID 624;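 active = fluorescence slope after compound addition differing from the mean of all screened samples at 99.7% confidence, in either direction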;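 note: slope of fluorescence ratio to pre-addition baseline per second over 15 to 24 s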); conditions: thallium flux BTC fluorescence, at 10 µM, actives lie on both sides
Sequence of Alpha-2C adrenergic receptor (Homo sapiens) (P18825 whole entry, looked up): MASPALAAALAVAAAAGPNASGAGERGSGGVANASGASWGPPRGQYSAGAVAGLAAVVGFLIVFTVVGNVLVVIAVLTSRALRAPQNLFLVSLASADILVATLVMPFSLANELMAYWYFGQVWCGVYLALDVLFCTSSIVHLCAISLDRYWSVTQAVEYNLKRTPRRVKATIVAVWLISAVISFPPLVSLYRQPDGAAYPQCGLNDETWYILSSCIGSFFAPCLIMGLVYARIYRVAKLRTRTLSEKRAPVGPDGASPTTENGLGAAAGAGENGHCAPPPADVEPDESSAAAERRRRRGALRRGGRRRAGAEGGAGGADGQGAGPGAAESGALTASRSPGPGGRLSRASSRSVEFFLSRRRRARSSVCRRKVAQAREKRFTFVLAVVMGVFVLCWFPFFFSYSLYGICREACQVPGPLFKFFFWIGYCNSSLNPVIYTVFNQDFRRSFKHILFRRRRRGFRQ

[7] = inhibitors of larval lipid processing in zebrafish, primary screen, whole organism, PED6 fluorescence, gall bladder and intestine (AID 686;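 active = a full or partial loss of lipid-probe fluorescence in the fish gall bladder, intestine or both, judged by eye; inactive = no fluorescence loss, or compound toxic to the fish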;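 note: larvae 5 to 7 days old with five fish per well; signal comes from phospholipase A2 cleavage of quenched PED6 carried via bile; overnight exposure to compound and PED6 before scoring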); conditions: Zebrafish larvae PED6 lipid processing, fluorescence scoring; screened at 20 µM (by protocol)
In short: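 Also added: quenched phospholipase substrate PED6, 100 nM final, ingested by larvae; System: zebrafish larvae, 5-7 d; Quantity: 5 larvae per well; Compound: 20 µM single dose; Schedule: overnight compound and PED6 incubation; Read-out: visual per-well fluorescence inhibition score; Measured by: By-eye fluorescence microscopy; Medium: E3.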

[8] = blockers of RIG-like receptor reporter activation – cell-based, Sendai virus stimulus, luciferase, 10K MLSCN set, TLR/RLR signaling modifier project, primary screen (AID 602276;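 active = inhibition at or above 50% at 10 µM; inactive = inhibition below 50%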;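 note: firefly luciferase from ISG56 promoter only with Renilla not read in this screen; 0% = Sendai virus plus DMSO and 100% = medium plus DMSO without virus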); conditions: HEK293 RL24 IRF3 luciferase reporter, at 10 µM, stronger effect = higher value
[9] = TLR3 IRF3 reporter activation blockers – cell-based, poly I:C stimulus, luciferase, 10K MLSCN set, primary screen (AID 602277;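 active = inhibition of the reporter signal at or above 50%; inactive = inhibition below 50%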); conditions: HEK293-TLR3 RL24 IRF3 luciferase reporter, at 10 µM, stronger effect = higher value

| SMILES | cell count [1] | inhibition [1] | inhibition of aggregation [2] | nuclei count [2] [%] | inhibition [3] | nuclei count [3] [%] | fluorescence slope [4] | NADPH fluorescence slope [5] | slope [6] | outcome [7] | inhibition [8] | inhibition [9] |
| --- | --- | --- | --- | --- | --- | --- | --- | --- | --- | --- | --- | --- |
| CN(C)C(=O)CSc1nnc2sc3ccccc3n12 | 388 | -9.2% (inactive) | -15.4% (inactive) | 105 | -32.3% (inactive) | 102 | -0.438 (inactive) | -2.4e-05 (inactive) | 0.00511 (inactive) | inactive | 15.9% (inactive) | 23.7% (inactive) |
| CN(C)c1nc(Oc2ccc(N)cc2)nc(N(C)C)n1 | 362 | 2.1% (inactive) | 15.5% (inactive) | 94.2 | 27% (inactive) | 92 | -0.379 (inactive) | -7.9e-05 (inactive) | 0.00462 (inactive) | inactive | -1.54% (inactive) | -2.53% (inactive) |
| CCCCCc1nnc(NC(=O)Cc2cccs2)s1 | 325 | 3.8% (inactive) | -1.3% (inactive) | 93.5 | -23.7% (inactive) | 95.6 | -0.412 (inactive) | -5.9e-05 (inactive) | 0.00431 (inactive) | inactive | 11.9% (inactive) | 1.2% (inactive) |
| COc1ccc(CSCCN)cc1Cl | 431 | -3.8% (inactive) | -22.4% (inactive) | 104 | 27.2% (inactive) | 107 | -0.4 (inactive) | -9.7e-05 (inactive) | 0.00556 (inactive) | inactive | -7.54% (inactive) | -8.95% (inactive) |
| CCOC(=O)C1CCN(CC(=O)Nc2c(C(=O)OC)[nH]c3ccc(Cl)cc23)CC1 | 340 | 4.8% (inactive) | -27.5% (inactive) | 104 | -29.3% (inactive) | 107 | -0.383 (inactive) | -6.2e-05 (inactive) | 0.00328 (inactive) | inactive | 8.17% (inactive) | -16.2% (inactive) |
| O=C(Nc1ccc2oc(Cc3ccc(Cl)cc3)nc2c1)c1cccnc1 | 396 | 6.7% (inactive) | -0.8% (inactive) | 93.5 | -15% (inactive) | 114 | -0.364 (inactive) | -2.3e-06 (inactive) | 0.00427 (inactive) | inactive | 14.7% (inactive) | 7.42% (inactive) |
| CC(=O)Nc1ccccc1OCC(=O)c1cc(C)n(Cc2cccs2)c1C | 425 | -2% (inactive) | -13.7% (inactive) | 45.4 | -54.1% (inactive) | 107 | -0.475 (inactive) | -4.2e-05 (inactive) | 0.00662 (inactive) | inactive; toxic | 49.5% (inactive) | -26.5% (inactive) |
| O=C(NCCCN1CCOCC1)c1cc(-c2ccc(Cl)cc2)on1 | 264 | -1.8% (inactive) | -1.6% (inactive) | 102 | -8.4% (inactive) | 113 | -0.294 (inactive) | 1.2e-05 (inactive) | 0.00493 (inactive) | inactive | 6.84% (inactive) | -3.16% (inactive) |
| COc1cccc(CC(=O)Nn2c(C)nc3ccccc3c2=O)c1 | 375 | 10.5% (inactive) | -8.2% (inactive) | 102 | -2% (inactive) | 115 | -0.395 (inactive) | -6e-05 (inactive) | 0.00573 (inactive) | inactive | -2.22% (inactive) | 98% (active) |
| COc1cccc(N2CCN(CC(=O)c3c[nH]c4ccc(OC)cc34)CC2C)c1 (centres undefined) | 508 | -6.7% (inactive) | 6% (inactive) | 85.4 | -36.3% (inactive) | 103 | -0.368 (inactive) | -3.9e-05 (inactive) | 0.00529 (inactive) | inactive | 12.4% (inactive) | 16% (inactive) |
| COc1ccc(C)cc1-n1nnnc1SC/C(O)=C(\C#N)c1nc2ccccc2[nH]1 | 614 | 5.1% (inactive) | -491% (inactive) | 42.2 | -42.5% (inactive) | 104 | -0.431 (inactive) | -3.4e-05 (inactive) | 0.00627 (inactive) | active; weak signal in gallbladder only | 15.6% (inactive) | 27% (inactive) |
| O=C(COc1ccc(F)cc1)Nc1ccc(-n2cnnn2)cc1 | 568 | 1.1% (inactive) | 34.2% (inactive) | 90.5 | 52.5% (inactive) | 62.3 | -0.409 (inactive) | -0.000109 (inactive) | 0.00564 (inactive) | inactive | 8.39% (inactive) | 1.26% (inactive) |
| COc1ccc(OCCOC(=O)c2cccc(-n3cnnn3)c2)cc1 | 289 | 4.4% (inactive) | 8.2% (inactive) | 92.8 | -5.5% (inactive) | 112 | -0.462 (inactive) | -4.8e-05 (inactive) | 0.00521 (inactive) | inactive | -2.23% (inactive) | -15.7% (inactive) |
| CCN(CC)S(=O)(=O)c1ccc2c(c1)nc(SCn1nnc3ccccc3c1=O)n2CC | 765 | 6% (inactive) | 6.8% (inactive) | 94.2 | -114% (inactive) | 129 | -0.433 (inactive) | -6.2e-05 (inactive) | 0.00509 (inactive) | inactive | 15.4% (inactive) | 11.9% (inactive) |
| O=C(CN1CCN(c2ccc(F)cc2)CC1)OCc1ccccc1 | 662 | 11.1% (inactive) | -6.3% (inactive) | 102 | 5.8% (inactive) | 118 | -0.356 (inactive) | -6.7e-05 (inactive) | 0.00472 (inactive) | inactive | 6.81% (inactive) | 6.58% (inactive) |
| COc1ccc(-c2noc(CSc3nc4ccccc4c(=O)n3-c3ccccc3)n2)cc1OC | 498 | -1.8% (inactive) | 12.7% (inactive) | 96.7 | -114% (inactive) | 128 | -0.412 (inactive) | -4.5e-05 (inactive) | 0.0108 (active) | inactive | 23.5% (inactive) | 26.1% (inactive) |
| CCCNC(=O)c1cc(-c2ccco2)on1 | 389 | -3.9% (inactive) | -4.1% (inactive) | 88.7 | -11.4% (inactive) | 98.4 | -0.39 (inactive) | -4.2e-05 (inactive) | 0.0057 (inactive) | inactive | -19% (inactive) | -154% (inactive) |
| CCn1nnnc1SCC(=O)N1c2ccccc2CCc2ccccc21 | 568 | -4.6% (inactive) | 2% (inactive) | 96.3 | -32.7% (inactive) | 117 | -0.377 (inactive) | -5.8e-05 (inactive) | 0.00737 (inactive) | inactive | 1.39% (inactive) | 1.68% (inactive) |
| CN(CCNC(=O)c1ccc(N2CCCC2=O)cc1)CCc1ccccc1 | 624 | -24% (inactive) | 17.8% (inactive) | 84.6 | -79.5% (inactive) | 111 | -0.393 (inactive) | -2.4e-05 (inactive) | 0.00561 (inactive) | inactive | 6.9% (inactive) | 10.4% (inactive) |
| C1CCN=C(Nc2nc3c(s2)CCCC3)CC1 | 432 | 7.3% (inactive) | -10.9% (inactive) | 118 | 8.7% (inactive) | 110 | -0.413 (inactive) | -3.8e-05 (inactive) | 0.00517 (inactive) | inactive | -23.9% (inactive) | -50% (inactive) |
| O=C(NCCC1=CCCCC1)C1CCN(S(=O)(=O)c2cnc[nH]2)CC1 | 472 | 4.5% (inactive) | -8.6% (inactive) | 93.1 | -36.1% (inactive) | 117 | -0.367 (inactive) | -4.7e-05 (inactive) | 0.0051 (inactive) | inactive | 13.7% (inactive) | 18.8% (inactive) |
| COc1ccc2c3c(c(=O)oc2c1OCC(N)=O)CCCC3 | 609 | -3.8% (inactive) | -17.4% (inactive) | 111 | -29.2% (inactive) | 102 | -0.0534 (active) | -8.5e-06 (inactive) | 0.00487 (inactive) | inactive | 14% (inactive) | 2.31% (inactive) |
| CC(N)C12CC3CC(C1)CC(C(C)N)(C3)C2 (centres undefined) | 394 | 3% (inactive) | -16.2% (inactive) | 102 | -14.3% (inactive) | 103 | -0.38 (inactive) | -6.5e-05 (inactive) | 0.00438 (inactive) | inactive | 13.4% (inactive) | 13.6% (inactive) |
| NS(=O)(=O)c1ccc(NC(=O)CSc2nnc(Cc3cccs3)n2-c2ccccc2)cc1 | 253 | -10.8% (inactive) | 7.5% (inactive) | 73.5 | -24.9% (inactive) | 100 | -0.45 (inactive) | -4.3e-05 (inactive) | 0.00519 (inactive) | inactive | 17.4% (inactive) | 21.4% (inactive) |
| O=C(O)c1ccc(CSc2ncn[nH]2)cc1 | 352 | -2.9% (inactive) | -12.6% (inactive) | 108 | -14.9% (inactive) | 114 | -0.42 (inactive) | -2.8e-05 (inactive) | 0.00649 (inactive) | inactive | 6.95% (inactive) | 1.16% (inactive) |
| CC(C)CC(c1nnnn1C(C)(C)C)N1CCN(C2CCCC2)CC1 (centres undefined) | 487 | 7.1% (inactive) | -11.7% (inactive) | 98.2 | -5.6% (inactive) | 109 | -0.33 (inactive) | -6.5e-05 (inactive) | 0.00477 (inactive) | inactive | 5.92% (inactive) | 13.5% (inactive) |
| Cc1nnc(SCc2cccc(Oc3ccccc3)c2)n1N | 701 | -4.2% (inactive) | 2.8% (inactive) | 108 | -59.1% (inactive) | 105 | -0.384 (inactive) | -3e-05 (inactive) | 0.00543 (inactive) | inactive | -4.43% (inactive) | 98.8% (active) |
